Test results published in ChEMBL document CHEMBL1153592, “1,8-Naphthyridine-3-carboxamide derivatives with anticancer and anti-inflammatory activity” (Eur J Med Chem, 2009).
Calls of active or inactive are those of the source. The calls are words filed in the database; no cut-off is given here.

What was measured:
MIA PaCa-2 [1] = assay: Cytotoxicity against human MIAPaCa2 cells after 72 hrs by MTT assay; format: functional, cell-based; conditions: MIA PaCa-2, 72 h
KB [2] = assay: Cytotoxicity against human KB cells after 72 hrs by MTT assay; format: functional, cell-based
SW-620 [3] = assay: Cytotoxicity against human SW620 cells after 72 hrs by MTT assay; format: functional, cell-based; conditions: SW-620, 72 h
HBL-100 [4] = assay: Cytotoxicity against human HBL100 cells after 72 hrs by MTT assay; format: functional, cell-based; conditions: HBL-100, 72 h
ECV-304 [5] = assay: Cytotoxicity against human ECV304 cells after 72 hrs by MTT assay; format: functional, cell-based; conditions: Homo sapiens, ECV-304, 72 h; read-out: IC50
[6] = Cytotoxicity against mouse NIH/3T3 cells after 72 hrs by MTT assay; format: cell-based, NIH3T3
DU-145 [7] = assay: Cytotoxicity against human DU145 cells after 72 hrs by MTT assay; format: functional, cell-based; conditions: DU-145, 72 h
[8] = Antiinflammatory activity in C57BL/6 mouse DC assessed as inhibition of LPS-induced IL1-beta production at 0.1 ug/ml after 24 hrs by ELISA; format: functional
In short: (§1)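 Dendritic cells grown from femoral bone marrow of 8–12-week-old C57BL/6 mice in RPMI-1640 with 10% FBS and 20 ng/ml rmGM-CSF at 37 °C, 5% CO2. Day-6 immature DCs were stimulated with 10 ng/ml LPS plus compound for 24 h. Supernatant cytokine/chemokine measured by ELISA (pg/ml); % change = (B−A)/A×100, versus LPS-stimulated DCs alone.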

K562 [9] = assay: Cytotoxicity against human K562 cells after 72 hrs by MTT assay; format: functional, cell-based; conditions: K562, 72 h
[10] = Antiinflammatory activity in C57BL/6 mouse DC assessed as inhibition of LPS-induced IP-10 production at 1 ug/ml after 24 hrs by ELISA; format: functional; in short: as §1
[11] = Antiinflammatory activity in C57BL/6 mouse DC assessed as inhibition of LPS-induced IP-10 production at 0.1 ug/ml after 24 hrs by ELISA; format: functional; in short: as §1
[12] = Antiinflammatory activity in C57BL/6 mouse DC assessed as inhibition of LPS-induced TNFalpha production at 0.1 ug/ml after 24 hrs by ELISA; format: functional; in short: as §1
A549 [13] = assay: Cytotoxicity against human A549 cells after 72 hrs by MTT assay; format: functional, cell-based; conditions: A549, 72 h
[14] = Antiinflammatory activity in C57BL/6 mouse DC assessed as inhibition of LPS-induced IL1-beta production at 1 ug/ml after 24 hrs by ELISA; format: functional; in short: as §1
PA-1 [15] = assay: Cytotoxicity against human PA1 cells after 72 hrs by MTT assay; format: functional, cell-based; conditions: PA-1, 72 h
[16] = Antiinflammatory activity in C57BL/6 mouse DC assessed as inhibition of LPS-induced TNFalpha production at 1 ug/ml after 24 hrs by ELISA; format: functional; in short: as §1
[17] = Antiinflammatory activity in C57BL/6 mouse DC assessed as inhibition of LPS-induced IL-6 production at 0.1 ug/ml after 24 hrs by ELISA; format: functional; in short: as §1
[18] = Antiinflammatory activity in C57BL/6 mouse DC assessed as inhibition of LPS-induced IL-6 production at 1 ug/ml after 24 hrs by ELISA; format: functional; in short: as §1
PA-1 [19] = assay: Cytotoxicity against human PA1 cells at 10 uM after 72 hrs by MTT assay; format: functional, cell-based
In short: (§2)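 Three-day MTT screen with 5000–10,000 cells/well and 72 h compound exposure at the top screening concentration. After 3 h of MTT uptake, lysis with 10% SDS–0.01 N HCl, then A540 read after 1 h. % cytotoxicity = (1 − X/R1)×100, where X is treated minus blank absorbance and R1 is untreated control absorbance.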

K562 [20] = assay: Cytotoxicity against human K562 cells at 10 uM after 72 hrs by MTT assay; format: functional, cell-based; in short: as §2
SW-620 [21] = assay: Cytotoxicity against human SW620 cells at 10 uM after 72 hrs by MTT assay; format: functional, cell-based; in short: as §2
ECV-304 [22] = assay: Cytotoxicity against human ECV304 cells at 10 uM after 72 hrs by MTT assay; format: functional, cell-based; in short: as §2
A549 [23] = assay: Cytotoxicity against human A549 cells at 10 uM after 72 hrs by MTT assay; format: functional, cell-based; in short: as §2
MIA PaCa-2 [24] = assay: Cytotoxicity against human MIAPaCa2 cells at 10 uM after 72 hrs by MTT assay; format: functional, cell-based; in short: as §2
DU-145 [25] = assay: Cytotoxicity against human DU145 cells at 10 uM after 72 hrs by MTT assay; format: functional, cell-based; in short: as §2
HBL-100 [26] = assay: Cytotoxicity against human HBL100 cells at 10 uM after 72 hrs by MTT assay; format: functional, cell-based; in short: as §2
[27] = Cytotoxicity against mouse NIH/3T3 cells at 10 uM after 72 hrs by MTT assay; format: cell-based; conditions: nih3t3, 72 h; in short: as §2
KB [28] = assay: Cytotoxicity against human KB cells at 10 uM after 72 hrs by MTT assay; format: functional, cell-based; in short: as §2

Structure (SMILES) | IC50 (MIA PaCa-2 [1]) | IC50 (KB [2]) | IC50 (SW-620 [3]) | IC50 (HBL-100 [4]) | IC50 (ECV-304 [5]) | IC50 (DU-145 [7]) | inhibition (INH) [8] | IC50 (K562 [9]) | inhibition (INH) [10] | inhibition (INH) [11] | inhibition (INH) [12] | IC50 (A549 [13]) | inhibition (INH) [14] | IC50 (PA-1 [15]) | inhibition (INH) [16] | inhibition (INH) [17] | inhibition (INH) [18] | Activity (PA-1 [19]) | Activity (K562 [20]) | Activity (SW-620 [21]) | further results
C#CCn1cc(C(=O)NC(CC(=O)Nc2ccccc2)c2ccccc2)c(=O)c2cccnc21 (centres undefined) | > 10 µM | > 10 µM | > 10 µM | > 10 µM | > 10 µM | 7.2 µM | 75.1% | > 10 µM | 33.1% | 31.7% | 19.1% | > 10 µM | 78.5% | > 10 µM | 29.7% | – | – | – | – | – | IC50 ([6]; nih3t3): Not Active
C#CCn1cc(C(=O)NC(CC(=O)Nc2ccccc2)c2ccccc2)c(=O)c2cc(F)c(Cl)nc21 (centres undefined) | 6.9 µM | > 10 µM | 5.7 µM | 9.3 µM | > 10 µM | 5.9 µM | 84.8% | 6.6 µM | 102.4% | 17.3% | 80% | > 10 µM | 106.8% | 2.1 µM | 99% | 60% | 96% | – | – | – | IC50 ([6]; Mus musculus, NIH3T3, 72 h, read-out: IC50): 9.7 µM
C#CCn1cc(C(=O)NC(CC(=O)NC2CCCC2)c2ccccc2)c(=O)c2cccnc21 (centres undefined) | – | – | – | – | – | – | 62.4% | – | 25% | 38.8% | 19.3% | – | 52.1% | – | 34.7% | – | – | inactive | inactive | inactive | Activity (ECV-304 [22]): inactive; Activity (A549 [23]): inactive; Activity (MIA PaCa-2 [24]): inactive; Activity (DU-145 [25]): inactive; Activity (HBL-100 [26]): inactive; Activity [27]: Not Active; Activity (KB [28]): inactive
C#CCn1cc(C(=O)NC(CC(=O)Nc2ccccn2)c2ccccc2)c(=O)c2cccnc21 (centres undefined) | – | – | – | – | – | – | 34.1% | – | – | – | – | – | 50.1% | – | – | 74.4% | 74.9% | inactive | inactive | inactive | Activity (ECV-304 [22]): inactive; Activity (A549 [23]): inactive; Activity (MIA PaCa-2 [24]): inactive; Activity (DU-145 [25]): inactive; Activity (HBL-100 [26]): inactive; Activity [27]: Not Active; Activity (KB [28]): inactive
